According to paper PMC4408243 (Biochimica et biophysica acta, 2015):
Residue numbers refer to the chain shown, from its start. Values joined by “and” are separate entries in the source; they are usually repeats but may differ in a detail not shown here. Equal values may be shown once. Marks after values point to notes of the source that are not given here. Blank lines part the entries; values can stand above or below the compound they belong to.

What was measured:
rat FABP1 [1] = target: T1, rat FABP1 (Rattus norvegicus, UniProt P02692); assay: NBD-cholesterol fluorescence binding assay
T1 sequence (P02692 1-127): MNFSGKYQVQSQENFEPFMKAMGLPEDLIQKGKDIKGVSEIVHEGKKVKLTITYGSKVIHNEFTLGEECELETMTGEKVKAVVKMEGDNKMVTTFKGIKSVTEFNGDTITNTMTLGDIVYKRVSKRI
Outline: (§1)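 Recombinant FABP1 was titrated into NBD-cholesterol held at 20 nM, below its critical micellar concentration; human proteins ran 0–3.6 μM. Excitation was 490 nm and emission spectra were taken at 515–600 nm, 24°C. Emission maxima came from spectral analysis. Kd and Bmax were obtained by fitting the binding curve to a hyperbola. Data are mean ± SE, n = 3–5.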

human WT FABP1 T94T = target: T2, human WT FABP1 T94T (Homo sapiens, UniProt P07148); assay: NBD-cholesterol fluorescence binding assay
T2 sequence (P07148 1-127): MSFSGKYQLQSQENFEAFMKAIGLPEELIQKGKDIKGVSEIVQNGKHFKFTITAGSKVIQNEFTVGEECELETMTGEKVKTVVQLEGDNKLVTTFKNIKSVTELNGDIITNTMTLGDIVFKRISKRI
Outline: as §1

human FABP1 T94A variant = target: T3, human FABP1 T94A variant (Homo sapiens, UniProt P07148, T94A); assay: NBD-cholesterol fluorescence binding assay
T3 sequence (P07148 1-127 T94A): T2 sequence (P07148 1-127) with T94A
Outline: as §1

rat FABP1 [2] = target: T1, rat FABP1; assay: Isothermal titration calorimetry; type: binding
human WT FABP1 = target: T4, human WT FABP1 (Homo sapiens, UniProt P07148); assay: Isothermal titration calorimetry; type: binding
T4 sequence (P07148 1-127): T2 sequence (P07148 1-127)

human T94A variant FABP1 = target: T5, human T94A variant FABP1 (Homo sapiens, UniProt P07148, T94A); assay: Isothermal titration calorimetry; type: binding
T5 sequence (P07148 1-127 T94A): T2 sequence (P07148 1-127) with T94A

[3] = aqueous; cited from earlier work
[4] = NBD-cholesterol 20nM bound to protein, excitation 490 nm, 24°C
[5] = NBD-cholesterol 20nM, FABP1 0–3.6 μM, hyperbola fit
[6] = NBD-cholesterol 20nM, FABP1 0–3.6 μM, hyperbola fit, 24°C

Emission max (rat FABP1 [1]; [4]): 540.7 ± 0.7 nm
Bmax (fluorescence intensity at saturation) (rat FABP1 [1]; [5]): 68.2 ± 7.1 A.U.
Kd (rat FABP1 [1]; [6]): 480 ± 120 nM
Emission max (human WT FABP1 T94T; [4]): 544 nm and 543.9 ± 0.5 ^d nm
Bmax (fluorescence intensity at saturation) (human WT FABP1 T94T; [5]): 72.4 ± 7.7 A.U.
Kd (human WT FABP1 T94T; [6]): 1770 ± 430 nM
blue shift of emission maximum, bound versus aqueous buffer (human WT FABP1 T94T; normalized spectra): ~21 nm
fold higher affinity for NBD-cholesterol than WT (human FABP1 T94A variant): more than 3 fold
fold lower Kd than WT FABP1 T94T (human FABP1 T94A variant): 3.5 fold
maximal fluorescence intensity lower than when bound to WT FABP1 T94T (human FABP1 T94A variant): ~40%
shift of maximum emission, T94A variant compared to WT FABP1 T94T (human FABP1 T94A variant): 5 nm
Emission max (human FABP1 T94A variant; [4]): 549 nm and 548.9 ± 1.0 ^d, ^e nm
Bmax (fluorescence intensity at saturation) (human FABP1 T94A variant; [5]): 43.4 ± 3.3 ^d, ^e A.U.
Kd (human FABP1 T94A variant; [6]): 510 ± 150 nM
Compound: C[C@H](CNc1ccc([N+](=O)[O-])c2nonc12)[C@H]1CC[C@H]2[C@@H]3CC=C4C[C@@H](O)CC[C@]4(C)[C@H]3CC[C@]12C [NBD-cholesterol, 22-(N-(7-nitrobenz-2-oxa-1,3-diazol-4-yl)-amino)-23, 24-bisnor-5-cholen-3β-ol]

Kd (rat FABP1 [2]): 600 ± 200 nM
TΔS (rat FABP1 [2]; ITC, 25 °C, pH 8.0): 5.98 ± 0.72 kcal/mol
n, binding stoichiometry (rat FABP1 [2]; ITC, 25 °C, pH 8.0): 0.9 ± 0.1 mol/mol
ΔG, Gibbs free energy change (rat FABP1 [2]; ITC, 25 °C, pH 8.0): -9.8 ± 0.48 kcal/mol
ΔH, enthalpy change (rat FABP1 [2]; ITC, 25 °C, pH 8.0): -3.59 ± 0.24 kcal/mol
Kd (human WT FABP1): 1300 ± 400 nM
TΔS (human WT FABP1; ITC, 25 °C, pH 8.0): 5.02 ± 0.48 kcal/mol
n, binding stoichiometry (human WT FABP1; ITC, 25 °C, pH 8.0): 0.8 ± 0.2 mol/mol
ΔG, Gibbs free energy change (human WT FABP1; ITC, 25 °C, pH 8.0): -9.08 ± 0.72 kcal/mol
ΔH, enthalpy change (human WT FABP1; ITC, 25 °C, pH 8.0): -4.06 ± 0.48 kcal/mol
Kd (human T94A variant FABP1): 500 ± 100 nM
TΔS (human T94A variant FABP1; ITC, 25 °C, pH 8.0): 5.26 ± 0.24 kcal/mol
n, binding stoichiometry (human T94A variant FABP1; ITC, 25 °C, pH 8.0): 0.7 ± 0.2 mol/mol
ΔG, Gibbs free energy change (human T94A variant FABP1; ITC, 25 °C, pH 8.0): -10.8 ± 0.72 kcal/mol
ΔH, enthalpy change (human T94A variant FABP1; ITC, 25 °C, pH 8.0): −23 ± 4 ^b kJ/mol
fold higher cholesterol-binding affinity than WT FABP1 T94T (human T94A variant FABP1; NBD-cholesterol fluorescence and cholesterol ITC binding assays): 3 fold
Compound: CC(C)CCC[C@@H](C)[C@H]1CC[C@H]2[C@@H]3CC=C4C[C@@H](O)CC[C@]4(C)[C@H]3CC[C@]12C [cholesterol]
critical micellar concentration [3]: ~30 nM
